Molecular target: T1, Prostaglandin D2 receptor 2 (Homo sapiens, UniProt Q9Y5Y4)
T1 sequence (Q9Y5Y4 whole entry): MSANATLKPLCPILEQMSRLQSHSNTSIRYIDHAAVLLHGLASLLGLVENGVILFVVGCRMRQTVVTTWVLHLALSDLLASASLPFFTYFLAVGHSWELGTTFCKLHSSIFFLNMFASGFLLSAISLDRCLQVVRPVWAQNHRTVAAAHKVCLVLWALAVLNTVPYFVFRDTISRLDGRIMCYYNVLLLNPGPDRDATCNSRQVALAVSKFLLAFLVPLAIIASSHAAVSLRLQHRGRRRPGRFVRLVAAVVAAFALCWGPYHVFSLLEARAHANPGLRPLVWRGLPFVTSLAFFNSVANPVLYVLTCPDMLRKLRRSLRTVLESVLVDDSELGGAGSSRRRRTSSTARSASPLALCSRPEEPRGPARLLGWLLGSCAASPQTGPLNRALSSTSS
Test: Displacement of [3H]PGD2 from human CRTh2 receptor
Procedure, shortened: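 Human CRTh2 binding assay run in assay buffer. IC50 reported as the mean of at least three experiments.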

Row | SMILES | IC50 [nM]
1 | CN(C(=O)/C(C#N)=C/c1cn(CC(=O)O)c2c(F)cccc12)c1ccccc1 | 100
2 | CC(=O)N1CCc2c(c3ccccc3n2CC(=O)O)C1 | 1600
3 | CN(C(=O)/C(C#N)=C/c1cn(CC(=O)O)c2ccc(Cl)cc12)c1ccccc1 | 7
4 | CN(C(=O)/C(C#N)=C/c1cn(CC(=O)O)c2cc(F)ccc12)c1ccccc1 | 45
5 | N#C/C(=C\c1cn(CC(=O)O)c2ccccc12)C(=O)N(CCc1ccccc1)c1ccccc1 | 10
6 | CN(C(=O)/C(C#N)=C/c1cn(CC(=O)O)c2c(Cl)cccc12)c1ccccc1 | 50
7 | O=C(O)Cn1c2ccccc2c2cc(C(=O)Nc3ccccc3)ccc21 | 490
8 | CCCCN(C(=O)/C(C#N)=C/c1cn(CC(=O)O)c2ccccc12)c1ccccc1 | 20
9 | O=C(O)Cn1c2c(c3ccccc31)CN(C(=O)Nc1ccccc1)CC2 | 430
10 | O=C(O)Cn1c2c(c3ccccc31)CN(C(=O)Cc1ccccc1)CC2 | 200
11 | O=C(O)Cn1cc(/C=C/C(=O)Nc2ccccc2)c2ccccc21 | 4400
12 | N#C/C(=C\c1cn(CC(=O)O)c2ccccc12)C(=O)N(c1ccccc1)C1CCCCC1 | 30
13 | CN(C(=O)/C(C#N)=C/c1cn(CC(=O)O)c2cc(Cl)ccc12)c1ccccc1 | 290
14 | CCCCCC(=O)N1CCc2c(c3ccccc3n2CC(=O)O)C1 | 210
15 | Cc1ccc2c(/C=C(\C#N)C(=O)N(C)c3ccccc3)cn(CC(=O)O)c2c1 | 690
16 | C/C(=C(/C#N)C(=O)Nc1ccccc1)c1cn(CC(=O)O)c2ccccc12 | 510
